Test system: HEK-293T
Experiment: Multiplex assay against HEK293T;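 on Population Tubulin-Different-Phenotype (%): share of the cells with healthy nuclei that show this phenotype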
Format: toxicity, cell-based
Details: human
Method in brief: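 Phenotypes for tubulin, mitochondrial mass and membrane permeability are expressed as per cents of healthy-nucleus cells. Cells were stained live at seeding with Hoechst33342, BioTracker Green Microtubule Cytoskeleton Dye, MitoTracker Red and Annexin V Alexa Fluor 680, then imaged after compound addition on a CQ1 microscope at 37°C and 5% CO2. Machine-learning gating in CellPathfinder separated Hoechst high-intensity objects from normal cells, divided normal cells by nuclear state (healthy, pyknosed, fragmented) and divided pyknosed cells into mitotic or apoptotic.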

[1] = 12 h, 1 µM, compound concentration 1 uM, replicate 1
[2] = 12 h, 1 µM, compound concentration 1 uM, replicate 2
[3] = 12 h, 10 µM, compound concentration 10 uM, replicate 1
[4] = 12 h, 10 µM, compound concentration 10 uM, replicate 2
[5] = 24 h, 1 µM, compound concentration 1 uM, replicate 1
[6] = 24 h, 1 µM, compound concentration 1 uM, replicate 2
[7] = 24 h, 10 µM, compound concentration 10 uM, replicate 1
[8] = 24 h, 10 µM, compound concentration 10 uM, replicate 2
[9] = 48 h, 1 µM, compound concentration 1 uM, replicate 1
[10] = 48 h, 1 µM, compound concentration 1 uM, replicate 2
[11] = 48 h, 10 µM, compound concentration 10 uM, replicate 1
[12] = 48 h, 10 µM, compound concentration 10 uM, replicate 2

c1cn2cc(-c3ccc4cn[nH]c4c3)nc(Nc3ccc(N4CCOCC4)cc3)c2n1 [ENTOSPLETINIB]
Population Apoptotic (%) [1]: 54% | Population Fragmented Nuclei (%) [1]: 8% | Population Healthy Nuclei (%) [1]: 40% | Population Hoechst High Intensity Objects (%) [1]: 16% | Population Membrane Permeable-Phenotype (%) [1]: 0% | Population Mitochondria Different-Phenotype (%) [1]: 95% | Population Mitotic Cells (%) [1]: 45% | Population Normal (%) [1]: 83% | Population Pyknosed Nuclei (%) [1]: 50% | Population Tubulin-Different-Phenotype (%) [1]: 74% | Total Cell Count [1]: 207 | Population Apoptotic (%) [2]: 22% | Population Fragmented Nuclei (%) [2]: 2% | Population Healthy Nuclei (%) [2]: 36% | Population Hoechst High Intensity Objects (%) [2]: 4% | Population Membrane Permeable-Phenotype (%) [2]: 10% | Population Mitochondria Different-Phenotype (%) [2]: 57% | Population Mitotic Cells (%) [2]: 77% | Population Normal (%) [2]: 95% | Population Pyknosed Nuclei (%) [2]: 60% | Population Tubulin-Different-Phenotype (%) [2]: 57% | Total Cell Count [2]: 197 | Population Apoptotic (%) [3]: 41% | Population Fragmented Nuclei (%) [3]: 77% | Population Healthy Nuclei (%) [3]: 6% | Population Hoechst High Intensity Objects (%) [3]: 27% | Population Membrane Permeable-Phenotype (%) [3]: 8% | Population Mitochondria Different-Phenotype (%) [3]: 89% | Population Mitotic Cells (%) [3]: 58% | Population Normal (%) [3]: 72% | Population Pyknosed Nuclei (%) [3]: 16% | Population Tubulin-Different-Phenotype (%) [3]: 81% | Total Cell Count [3]: 1068 | Population Apoptotic (%) [4]: 35% | Population Fragmented Nuclei (%) [4]: 52% | Population Healthy Nuclei (%) [4]: 8% | Population Hoechst High Intensity Objects (%) [4]: 22% | Population Membrane Permeable-Phenotype (%) [4]: 7% | Population Mitochondria Different-Phenotype (%) [4]: 85% | Population Mitotic Cells (%) [4]: 64% | Population Normal (%) [4]: 77% | Population Pyknosed Nuclei (%) [4]: 38% | Population Tubulin-Different-Phenotype (%) [4]: 85% | Total Cell Count [4]: 431 | Population Apoptotic (%) [5]: 43% | Population Fragmented Nuclei (%) [5]: 6% | Population Healthy Nuclei (%) [5]: 52% | Population Hoechst High Intensity Objects (%) [5]: 15% | Population Membrane Permeable-Phenotype (%) [5]: 6% | Population Mitochondria Different-Phenotype (%) [5]: 93% | Population Mitotic Cells (%) [5]: 56% | Population Normal (%) [5]: 84% | Population Pyknosed Nuclei (%) [5]: 41% | Population Tubulin-Different-Phenotype (%) [5]: 72% | Total Cell Count [5]: 227 | Population Apoptotic (%) [6]: 24% | Population Fragmented Nuclei (%) [6]: 4% | Population Healthy Nuclei (%) [6]: 60% | Population Hoechst High Intensity Objects (%) [6]: 2% | Population Membrane Permeable-Phenotype (%) [6]: 5% | Population Mitochondria Different-Phenotype (%) [6]: 48% | Population Mitotic Cells (%) [6]: 75% | Population Normal (%) [6]: 97% | Population Pyknosed Nuclei (%) [6]: 35% | Population Tubulin-Different-Phenotype (%) [6]: 61% | Total Cell Count [6]: 259 | Population Apoptotic (%) [7]: 33% | Population Fragmented Nuclei (%) [7]: 75% | Population Healthy Nuclei (%) [7]: 8% | Population Hoechst High Intensity Objects (%) [7]: 28% | Population Membrane Permeable-Phenotype (%) [7]: 11% | Population Mitochondria Different-Phenotype (%) [7]: 85% | Population Mitotic Cells (%) [7]: 66% | Population Normal (%) [7]: 71% | Population Pyknosed Nuclei (%) [7]: 15% | Population Tubulin-Different-Phenotype (%) [7]: 75% | Total Cell Count [7]: 988 | Population Apoptotic (%) [8]: 40% | Population Fragmented Nuclei (%) [8]: 51% | Population Healthy Nuclei (%) [8]: 12% | Population Hoechst High Intensity Objects (%) [8]: 20% | Population Membrane Permeable-Phenotype (%) [8]: 4% | Population Mitochondria Different-Phenotype (%) [8]: 88% | Population Mitotic Cells (%) [8]: 59% | Population Normal (%) [8]: 79% | Population Pyknosed Nuclei (%) [8]: 35% | Population Tubulin-Different-Phenotype (%) [8]: 93% | Total Cell Count [8]: 430 | Population Apoptotic (%) [9]: 43% | Population Fragmented Nuclei (%) [9]: 10% | Population Healthy Nuclei (%) [9]: 71% | Population Hoechst High Intensity Objects (%) [9]: 7% | Population Membrane Permeable-Phenotype (%) [9]: 1% | Population Mitochondria Different-Phenotype (%) [9]: 56% | Population Mitotic Cells (%) [9]: 56% | Population Normal (%) [9]: 92% | Population Pyknosed Nuclei (%) [9]: 17% | Population Tubulin-Different-Phenotype (%) [9]: 45% | Total Cell Count [9]: 307 | Population Apoptotic (%) [10]: 18% | Population Fragmented Nuclei (%) [10]: 6% | Population Healthy Nuclei (%) [10]: 74% | Population Hoechst High Intensity Objects (%) [10]: 2% | Population Membrane Permeable-Phenotype (%) [10]: 5% | Population Mitochondria Different-Phenotype (%) [10]: 21% | Population Mitotic Cells (%) [10]: 81% | Population Normal (%) [10]: 97% | Population Pyknosed Nuclei (%) [10]: 19% | Population Tubulin-Different-Phenotype (%) [10]: 55% | Total Cell Count [10]: 378 | Population Apoptotic (%) [11]: 23% | Population Fragmented Nuclei (%) [11]: 64% | Population Healthy Nuclei (%) [11]: 18% | Population Hoechst High Intensity Objects (%) [11]: 25% | Population Membrane Permeable-Phenotype (%) [11]: 6% | Population Mitochondria Different-Phenotype (%) [11]: 43% | Population Mitotic Cells (%) [11]: 76% | Population Normal (%) [11]: 74% | Population Pyknosed Nuclei (%) [11]: 16% | Population Tubulin-Different-Phenotype (%) [11]: 57% | Total Cell Count [11]: 913 | Population Apoptotic (%) [12]: 26% | Population Fragmented Nuclei (%) [12]: 47% | Population Healthy Nuclei (%) [12]: 25% | Population Hoechst High Intensity Objects (%) [12]: 20% | Population Membrane Permeable-Phenotype (%) [12]: 4% | Population Mitochondria Different-Phenotype (%) [12]: 71% | Population Mitotic Cells (%) [12]: 73% | Population Normal (%) [12]: 79% | Population Pyknosed Nuclei (%) [12]: 27% | Population Tubulin-Different-Phenotype (%) [12]: 93% | Total Cell Count [12]: 444

Reference: ChEMBL document CHEMBL4689842, “EUbOPEN Chemogenomics Library wave 1” (2021)
